# From paper PMC8266733 (Acta physiologica (Oxford, England), 2021)
# “Also recorded” adds a separate entry of the source.
# Legend:
# [1] = system: Hela-Parkin or Hela-Parkin/USP30 cells
# USP30 [2] = target: T1, USP30 (Homo sapiens, UniProt Q70CQ3); test: TOM20 ubiquitination and turnover; assay type: cell-based
# T1 sequence (Q70CQ3 1-517): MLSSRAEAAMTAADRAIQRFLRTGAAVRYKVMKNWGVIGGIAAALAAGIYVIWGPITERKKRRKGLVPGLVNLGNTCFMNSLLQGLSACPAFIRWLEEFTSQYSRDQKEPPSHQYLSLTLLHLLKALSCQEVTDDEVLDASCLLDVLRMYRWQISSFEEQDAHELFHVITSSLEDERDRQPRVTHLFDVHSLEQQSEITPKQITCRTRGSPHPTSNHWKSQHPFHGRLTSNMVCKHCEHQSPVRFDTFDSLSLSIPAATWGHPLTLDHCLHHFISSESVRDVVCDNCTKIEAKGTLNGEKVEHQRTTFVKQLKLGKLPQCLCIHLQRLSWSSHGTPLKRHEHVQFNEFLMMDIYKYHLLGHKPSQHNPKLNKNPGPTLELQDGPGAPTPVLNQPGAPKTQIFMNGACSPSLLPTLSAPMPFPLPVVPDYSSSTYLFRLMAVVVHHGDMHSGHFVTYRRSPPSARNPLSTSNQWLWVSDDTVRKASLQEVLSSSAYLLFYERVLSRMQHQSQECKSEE
# How it was run: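 HeLa-Parkin cells, with or without lentivirally expressed Myc-USP30, were pretreated with test compound at several concentrations. They were then exposed to 5 μM oligomycin plus 5 μM antimycin A for up to 18 h, with 10 μM QVD during 18 h exposures. RIPA lysates (pH 8.0, on ice) were immunoblotted for ubiquitinated TOM20, TOM20, TOM40 and TIM23 with infrared detection. Three independent experiments.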
# [3] = system: HeLa-Parkin cells expressing USP30; test: FACS analysis of A/O-induced mitophagy using mt-Keima fluorescence; assay type: cell-based
# How it was run: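 HeLa-Parkin and HeLa-Parkin cells with lentivirally expressed Myc-USP30, stably expressing mt-Keima, grown in DMEM/10% FBS. Pretreated with DMSO or test compound at 3 μg/ml, then exposed to 1 μM oligomycin plus 1 μM antimycin A for 1.5 h (legend: 2 h). Cells were trypsinized, PBS-washed and resuspended in PBS. Flow cytometry scored cells with lysosomal (pH 4) mt-Keima.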
# [4] = system: Hela cells, Hela cells expressing YFP-Parkin and PINK1 KO Hela cells expressing YFP-Parkin; assay type: cell-based
# How it was run: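 Parental HeLa, HeLa stably expressing YFP-Parkin, and PINK1 KO HeLa expressing YFP-Parkin were pretreated with test compound at 1 or 3 μg/ml. They were then given 5 μM oligomycin plus 5 μM antimycin A; the 18 h exposure included 10 μM QVD. Cells were lysed on ice in RIPA buffer (pH 8.0, protease inhibitors) and blotted for TOM20 ubiquitination, TOM20 and NDP52. Infrared secondaries were imaged; three independent experiments.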
# [5] = system: Hela-Parkin and Hela-Parkin cells expressing USP30; test: Seahorse assay of oxygen consumption; assay type: cell-based; details: 24 h of ST-539 treatment at high dose
# WT and Mfn2−/− MEF cells = test: Mitochondrial morphology by confocal microscopy; assay type: cell-based, mouse; details: 3 or 10 μg/ml ST-539, 24 h
# [6] = Plasma pharmacokinetics after i.p. injection, LC-MS/MS; assay type: in vivo; details: 25 mg/kg i.p., mice
# How it was run: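 Adult male mice were dosed once at 25 mg/kg i.p. with test compound in 1% DMSO/sesame oil. Serial blood was taken at 0.083, 0.25, 0.5, 1, 2, 4 and 8 h, with terminal cardiac puncture at 24 h, into K2EDTA tubes kept on ice. Plasma was frozen at −70 °C and assayed by LC-MS/MS (n=3 per time point). Parameters were derived from the concentration-time curve.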
# [7] = Tissue concentrations 24 hours post-dose, LC/MS/MS; assay type: in vivo; details: 25 mg/kg i.p., Male C57BL/6 Mice
# How it was run: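 Mice were given a single 25 mg/kg i.p. dose of test compound in 1% DMSO/sesame oil and euthanized at 24 h. Transcardial perfusion preceded brain collection; heart was also harvested. Tissues were rinsed in cold distilled water, blotted dry, weighed and stored on dry ice. Concentrations (ng/g) were measured by LC/MS/MS.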
# mt-Keima mice [8] = test: In vivo mitophagy in mt-Keima mice
# How it was run: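 mt-Keima mice of both sexes received test compound in 1% DMSO/sesame oil at 25 mg/kg/day i.p. for five doses; controls got vehicle (n=4 control, n=5 treated). In heart and liver sections, mt-Keima was excited sequentially at 458 and 561 nm with 570–695 nm emission. Four images per tissue were averaged and normalized to the control mean (set to one). Heart and liver LC3 I/II were immunoblotted against actin.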
# mt-Keima mice [9] = details: mouse, in vivo
# USP30 [10] = target: T1, USP30; details: this compound and similar structures; cited from earlier work
structure (smiles),measurement,setting,value
"N#CC(C#N)=NNc1ccc(OC(F)(F)F)cc1 [FCCP, Carbonyl cyanide-p-trifluoromethoxyphenylhydrazone]",TMRM staining (mitochondrial membrane potential),[1],significant loss of staining
CC(C)(C)NS(=O)(=O)c1cccc2c(NC(=O)C(Cc3ccccc3)NC(=O)c3ccccc3)cccc12 (stereo not shown) [ST-539],TIM23 and TOM40 degradation,"USP30 [2]; 18h A/O treatment, Hela-Parkin cells overexpressing USP30",restored TIM23 and TOM40 degradation
same,TOM20 ubiquitination versus ST-539 dosage,"USP30 [2]; A/O treatment, ST-539 at indicated concentrations",close correlation
same,loss of TOM20 protein level,"USP30 [2]; ST-539 at 10 μg/ml, A/O treatment, in the presence of USP30",~ 90%
same,A/O induced mitophagy (lysosomal positive mt-Keima),"[3]; ST-539 3μg/ml prior to A/O, HeLa-Parkin cells expressing USP30",restored A/O induced mitophagy
same,mitophagy in the absence of mitochondrial stress,"[3]; cellular studies, no mitochondrial stress",minimal change
same,A/O induced TOM20 ubiquitination and decline in TOM20 level,"[4]; cells expressing ectopic Parkin and endogenous PINK1, ST-539 1 or 3μg/ml",further potentiated
same,TOM20 ubiquitination independent of PINK1/Parkin,"[4]; long term treatment (18 h), 3μg/ml ST-539, WT Hela or PINK1 KO cells",did not promote TOM20 ubiquitination
same,basal and maximal respiration,[5],slight increase
same,elongation of mitochondria,WT and Mfn2−/− MEF cells; Mfn2−/− MEF cells,did not induce the elongation of mitochondria significantly
same,mitochondrial morphology,WT and Mfn2−/− MEF cells; wild type MEFs,failed to change the mitochondrial morphology
same,AUC0-inf,[6],4240 ng·h/mL
same,AUC0-last,[6],4162 ng·h/mL
same,Cmax,[6],1427 ng/mL
same,MRT0-inf,[6],4.27 h
same,MRT0-last,[6],3.86 h
same,Tlast,[6],24.0 h
same,Tmax,[6],1.33 h
same,area under the plasma drug concentration-time curve (AUC),[6],~ 4.2 μg•h/ml
same,maximum plasma concentration (Cmax),[6],about 1.4 μg/ml
same,"Tissue concentration, Brain, Mean",[7],17.4 ng/g
same,"Tissue concentration, Heart, Mean",[7],37.0 ng/g
same,LC3-II/LC3-I ratio (LC3 I/II immunoblotting),"mt-Keima mice [8]; 25mg/kg/day for 5 days, heart versus control hearts",increase; also recorded: increased levels of LC3-II
same,cardiac mitophagy (mt-Keima red signal in the heart tissue),"mt-Keima mice [8]; 25mg/kg/day i.p. for 5 days, heart",marked induction of the red signal
same,mitophagic flux in the hippocampus of the brain,"mt-Keima mice [8]; 25mg/kg/day i.p. for 5 days, hippocampus (data not shown)",remains unchanged
same,mitophagic flux in the liver,"mt-Keima mice [8]; 25mg/kg/day i.p. for 5 days, liver",remains unchanged
same,safety of the current dosage in mice,mt-Keima mice [9],appears to be safe
same,inhibition of USP30 enzyme function in vitro,USP30 [10],selectively inhibit USP30 enzyme function
